# According to PubChem BioAssay:
# Active and inactive are the calls of the source.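 How the source made its calls, unless noted: active means viability loss from added drug above about 55%, and viability with drug at most 40%, in both replicates (limit read from the data, passing the limit was not always enough); inconclusive means both conditions met in only one replicate; inactive means neither replicate meets both conditions.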
# Assays:
# [1] = Her2 expression decrease, cell viability multiplex – SKBR3 breast tumor cells, AlphaScreen, ATP viability, primary screen (AID 461;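 active means Her2 level under about 52% in both replicate screens, with viability over 70% of control, limit read from the data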;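 on Her2 level: lower value means less Her2 protein in the cells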;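 on viability: percent of carrier control wells set as 100% viability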); conditions: SKBR3 Her2 protein level, 18-24 h, measured here: SKBR3 viability, ATP luminescence, at 10 µM
# [2] = target: Receptor tyrosine-protein kinase erbB-2 (Homo sapiens) (UniProt P04626); experiment: as above; conditions: 18-24 h, at 10 µM, stronger effect = lower value
# Chain of Receptor tyrosine-protein kinase erbB-2 (Homo sapiens) (P04626 whole entry, looked up): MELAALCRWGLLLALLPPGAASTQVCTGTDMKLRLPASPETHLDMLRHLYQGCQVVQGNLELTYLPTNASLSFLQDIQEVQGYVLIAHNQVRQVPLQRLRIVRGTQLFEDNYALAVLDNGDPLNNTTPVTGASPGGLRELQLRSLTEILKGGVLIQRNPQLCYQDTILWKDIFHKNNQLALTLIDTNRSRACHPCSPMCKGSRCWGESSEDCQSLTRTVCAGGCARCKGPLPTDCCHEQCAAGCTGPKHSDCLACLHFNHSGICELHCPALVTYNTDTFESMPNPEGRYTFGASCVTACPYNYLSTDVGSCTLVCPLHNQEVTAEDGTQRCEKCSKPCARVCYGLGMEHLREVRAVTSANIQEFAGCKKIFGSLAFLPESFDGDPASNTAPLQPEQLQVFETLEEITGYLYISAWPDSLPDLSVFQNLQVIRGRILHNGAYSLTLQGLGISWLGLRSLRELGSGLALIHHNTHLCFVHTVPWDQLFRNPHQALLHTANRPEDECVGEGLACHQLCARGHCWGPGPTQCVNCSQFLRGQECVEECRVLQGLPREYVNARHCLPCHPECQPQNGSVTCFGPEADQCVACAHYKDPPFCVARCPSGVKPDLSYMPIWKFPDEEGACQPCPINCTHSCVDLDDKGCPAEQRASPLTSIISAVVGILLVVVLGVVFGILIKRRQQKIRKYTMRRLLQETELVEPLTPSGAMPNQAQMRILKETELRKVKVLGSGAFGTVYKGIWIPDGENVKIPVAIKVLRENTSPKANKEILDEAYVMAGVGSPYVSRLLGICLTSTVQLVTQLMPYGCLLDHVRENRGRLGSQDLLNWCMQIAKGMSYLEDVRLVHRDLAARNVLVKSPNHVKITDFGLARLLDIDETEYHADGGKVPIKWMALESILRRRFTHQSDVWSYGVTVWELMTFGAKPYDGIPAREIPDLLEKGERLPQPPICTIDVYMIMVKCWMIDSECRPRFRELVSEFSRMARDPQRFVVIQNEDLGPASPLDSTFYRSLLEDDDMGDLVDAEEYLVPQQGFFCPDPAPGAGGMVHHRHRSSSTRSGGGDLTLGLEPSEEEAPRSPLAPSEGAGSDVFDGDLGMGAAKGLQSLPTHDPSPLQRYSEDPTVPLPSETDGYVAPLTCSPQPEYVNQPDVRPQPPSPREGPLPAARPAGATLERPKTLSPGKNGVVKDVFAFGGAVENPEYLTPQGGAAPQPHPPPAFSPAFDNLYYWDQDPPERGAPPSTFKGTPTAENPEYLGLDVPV
# [3] = reduced viability of SK-BR-3 breast cancer cells – cell-based, 24 h, human, pilot screen (AID 572;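 active means viability at or below 10% of carrier control in both of two separate runs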;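 further: compound exposure lasted between 18 and 24 h rather than exactly 24 h; 100% = carrier-treated control wells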); conditions: SK-BR-3 viability, CellTiter-Glo luminescence, at 10 µM, stronger effect = lower value
# [4] = HUVEC growth inhibition – cell-based, human, primary screen (AID 575;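 active means viability at or below 30% in both replicate assays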;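 further: 100% = median of untreated cell wells with 0.1% DMSO on each plate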); conditions: HUVEC proliferation, CellTiter-Glo luminescence, 72 h; at 10 µM; stronger effect = lower value
# In short: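 Timing: 72 h treatment at 37 °C; material: HUVEC primary cells; technique: CellTiter-Glo luminescence measuring cellular ATP; controls: vehicle and MePR control wells; measure: percent of median DMSO-control luminescence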
# [5] = H69AR cell proliferation blockers – human, duplicate replicates, primary screen (AID 580;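 active means viability at or under a set limit in both replicates, limit being median viability minus 3 SD, cut at about 48% in these data, passing the limit was not always enough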;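 further: 100% = mean luminescence of untreated wells and 0% = no signal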); conditions: H69AR lung tumor cells viability, ATP luminescence, 72 h; at 10 µM; stronger effect = lower value
# [6] = MRP1 drug-resistance reversers in H69AR cells – cell-based, doxorubicin co-treatment, pilot screen (AID 601); conditions: CellTiter-Glo, 72 h, at 10 µM; for differential viability (reversal): stronger effect = higher value
# [7] = yeast transport mutant growth inhibition pilot in 384-well plates, post-Golgi transport modulator project (AID 636; in the data active means inhibition above about 31%); conditions: absorbance 615 nm, about 18 h, stronger effect = higher value
# [8] = growth suppression of yeast trafficking mutant, preliminary HTS, modulators of trafficking downstream of Golgi apparatus project, 1536-format plate, OD 615 nm (AID 637; in the data active means inhibition above about 30%); conditions: yeast transport mutant growth, absorbance 615 nm, 18 h; stronger effect = higher value
# [9] = H69AR cells + 2 uM doxorubicin, measured here: viability with 2 uM doxorubicin, stronger effect = lower value
# [10] = H69AR cells, compound alone cytotoxicity
Compound,viability [1],Her2 level [2],viability [3],viability [4],viability [5],differential viability (reversal) ([6]; H69AR cells + 2 uM doxorubicin),"viability [6, 9]","viability [6, 10]",inhibition [7],inhibition [8]
CCOC(=O)c1[nH]c2ccccc2c1NC(=O)c1ccco1,102%,79% (inactive),102% (inactive),106% (inactive),80.3% (inactive),-2.98% (inactive),83.2%,80.3%,-7.03% (inactive),4.33% (inactive)
CCC(CC)C(=O)Nc1cccc(C(=O)NCc2ccco2)c1,94%,104% (inactive),94% (inactive),100% (inactive),69.1% (inactive),-20.5% (inactive),89.6%,69.1%,-3.24% (inactive),-1.64% (inactive)
CCOC(=O)c1cccc(NC(=O)Cn2cnc3c2c(=O)n(C)c(=O)n3C)c1,104%,91.5% (inactive),104% (inactive),102% (inactive),91.2% (inactive),-6.33% (inactive),97.5%,91.2%,-2.97% (inactive),-9.33% (inactive)
Cc1cc(C)cc(-n2nnc(C(=O)NCc3ccco3)c2N)c1,101%,82% (inactive),101% (inactive),89.4% (inactive),88.5% (inactive),-4.65% (inactive),93.2%,88.5%,-0.14% (inactive),-4.92% (inactive)
CC(=O)N1CCc2cc(S(=O)(=O)NC(C(=O)NCc3ccccc3)C(C)C)ccc21 (stereo not given),97%,95.5% (inactive),97% (inactive),94.6% (inactive),102% (inactive),12.1% (inactive),90.1%,102%,-2.5% (inactive),-10% (inactive)
CCOc1cc(CN2CCN(C(=O)c3ccco3)CC2)ccc1OC,79.5%,102% (inactive),79.5% (inactive),88.7% (inactive),89.5% (inactive),1.51% (inactive),87.9%,89.5%,-2.69% (inactive),0.83% (inactive)
COc1ccc(-c2noc(CN(C(=O)C(C)(C)C)C(C)C)n2)cc1,96%,102% (inactive),96% (inactive),102% (inactive),109% (inactive),17.6% (inactive),91.3%,109%,-4.61% (inactive),-6.83% (inactive)
OC(CCN1CCOCC1)(c1ccc(Cl)cc1)C1CCCCC1 (stereo not given),82.5%,102% (inactive),82.5% (inactive),99.6% (inactive),82% (inactive),-3.7% (inactive),85.7%,82%,-0.4% (inactive),21.5% (inactive)
CCOC(=O)C(C)(C)Sc1nc2c(cnn2-c2ccc(C)cc2)c(=O)[nH]1,99%,100% (inactive),99% (inactive),90.4% (inactive),79.9% (inactive),-16.5% (inactive),96.3%,79.9%,-1.95% (inactive),-0.79% (inactive)
Cc1[nH]c(=O)[nH]c(=O)c1S(=O)(=O)Nc1ccc(Oc2ccccc2)cc1,96%,84.5% (inactive),96% (inactive),93.6% (inactive),97.8% (inactive),10.3% (inactive),87.5%,97.8%,-0.66% (inactive),1.45% (inactive)
CCN(CC)CCCNS(=O)(=O)c1ccc(OC)cc1,114%,89% (inactive),114% (inactive),103% (inactive),90.3% (inactive),-8.58% (inactive),98.9%,90.3%,-5.32% (inactive),-2.3% (inactive)
CCCn1c(NC(=O)C2COc3ccccc3O2)nc2ccccc21 (stereo not given),99.5%,90% (inactive),99.5% (inactive),66.1% (inactive),67.8% (inactive),-13.7% (inactive),81.6%,67.8%,-3.47% (inactive),5.74% (inactive)
Cc1nc(-c2cnn(-c3ccccc3)c2)c2cc(C)oc2n1,74.5%,76% (inactive),74.5% (inactive),67.2% (inactive),90.7% (inactive),3.27% (inactive),87.4%,90.7%,-2.11% (inactive),3.28% (inactive)
CS(=O)(=O)Nc1ccc(S(=O)(=O)Nc2nccs2)cc1,97%,90% (inactive),97% (inactive),116% (inactive),95.9% (inactive),3.66% (inactive),92.2%,95.9%,-2.93% (inactive),1.31% (inactive)
COCCCNC(=O)CCc1nc(-c2ccccc2Cl)no1,102%,95% (inactive),102% (inactive),103% (inactive),93.3% (inactive),-0.855% (inactive),94.1%,93.3%,0.39% (inactive),6.39% (inactive)
O=c1c(CN2CCN(Cc3ccccc3)CC2)coc2ccc(Cl)cc12,90%,85.5% (inactive),90% (inactive),100% (inactive),95.7% (inactive),12.5% (inactive),83.3%,95.7%,-4.81% (inactive),-6.89% (inactive)

Compound,viability [1],Her2 level [2],viability [3],viability [4],viability [5],differential viability (reversal) ([6]; H69AR cells + 2 uM doxorubicin),"viability [6, 9]","viability [6, 10]",inhibition [7],inhibition [8]
CN(Cc1cccs1)c1ncnc2sccc12,112%,78.5% (inactive),112% (inactive),70.7% (inactive),92.4% (inactive),-0.54% (inactive),93%,92.4%,-4.87% (inactive),1.27% (inactive)
COC(=O)C1=C(C)OC(N)=C(C#N)C1c1ccccc1 (stereo not given),94.5%,77% (inactive),94.5% (inactive),102% (inactive),94% (inactive),12.1% (inactive),82%,94%,-1.18% (inactive),-9.82% (inactive)
COc1ccc(S(=O)(=O)N2CCN(CC(=O)Nc3ccc(F)c(F)c3)CC2)cc1,88.5%,86% (inactive),88.5% (inactive),75.6% (inactive),91.1% (inactive),-2.83% (inactive),93.9%,91.1%,-1.73% (inactive),-1.94% (inactive)
O=C(O)CCCNS(=O)(=O)c1ccc(NCc2ccccc2)c(C(=O)O)c1,87%,94% (inactive),87% (inactive),92.3% (inactive),93% (inactive),1.6% (inactive),91.4%,93%,-6.89% (inactive),0.83% (inactive)
NC(=O)CSc1nnc(-c2cnccn2)n1-c1ccccc1,114%,97% (inactive),114% (inactive),103% (inactive),89.8% (inactive),7.27% (inactive),82.5%,89.8%,-5.07% (inactive),1.13% (inactive)
Cc1ccc(NC(=O)C2CCCN(S(=O)(=O)c3cnc[nH]3)C2)cc1C (stereo not given),95%,110% (inactive),95% (inactive),102% (inactive),100% (inactive),5.56% (inactive),94.6%,100%,-5.6% (inactive),-2.3% (inactive)
CCCCP(=O)(CCCC)c1ccccc1C(=O)O,110%,104% (inactive),110% (inactive),90% (inactive),107% (inactive),12.9% (inactive),94.2%,107%,1.82% (inactive),-2.46% (inactive)
Fc1ccccc1C(c1nnnn1Cc1ccc2c(c1)OCO2)N1CCN(Cc2ccccc2)CC1 (stereo not given),121%,88% (inactive),121% (inactive),69.6% (inactive),89.3% (inactive),-7.54% (inactive),96.9%,89.3%,2.16% (inactive),-4.13% (inactive)
O=C(CCS(=O)(=O)c1cccc2nonc12)Nc1cccc2c1CCCC2,94.5%,114% (inactive),94.5% (inactive),103% (inactive),95.5% (inactive),12% (inactive),83.5%,95.5%,-6.44% (inactive),-3.65% (inactive)
O=C(CSc1ccc(Cl)cc1)OCc1nnc(-c2ccccc2)o1,98%,99% (inactive),98% (inactive),106% (inactive),109% (inactive),29.6% (inactive),79.5%,109%,0.53% (inactive),-0.91% (inactive)
COc1ccc(Br)cc1CNC(=O)CCc1nc(-c2ccc(C)cc2)no1,101%,77.5% (inactive),101% (inactive),87.4% (inactive),94.2% (inactive),11.5% (inactive),82.7%,94.2%,-4.34% (inactive),-4.67% (inactive)
CCOC(=O)c1sc(C)c2c1NC(C)(c1cccs1)NC2=O (stereo not given),105%,96.5% (inactive),105% (inactive),83.6% (inactive),82.5% (inactive),-8.16% (inactive),90.6%,82.5%,-1.73% (inactive),-6.94% (inactive)
O=C1CCNc2cc3ccccc3cc21,73.5%,84% (inactive),73.5% (inactive),61.7% (inactive),70.5% (inactive),0.425% (inactive),70%,70.5%,-8.9% (inactive),1.27% (inactive)
COCCNC(=O)CCc1nc(-c2ccccc2)no1,87%,103% (inactive),87% (inactive),92.6% (inactive),103% (inactive),5.2% (inactive),98.1%,103%,-3.47% (inactive),2.7% (inactive)
N#CC1=C(N)Oc2n[nH]c(-c3ccncc3)c2C1c1ccsc1 (stereo not given),88%,95% (inactive),88% (inactive),113% (inactive),87.7% (inactive),-6.48% (inactive),94.2%,87.7%,0.53% (inactive),-4% (inactive)
COc1ccc(OCC(=O)N2CCN(C(=O)c3cccs3)CC2)cc1,117%,82.5% (inactive),117% (inactive),83.5% (inactive),87.4% (inactive),1.78% (inactive),85.6%,87.4%,-3.29% (inactive),-2.9% (inactive)
